Assay results from the EternaBench riboswitch data.

Test system: MS2 coat protein
Assay: apparent Kd, MS2 coat protein; higher = weaker binding; RNA-MaP array
Summary of the method: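 Fluorescently labeled MS2 coat protein, from 1.5 nM to 3 μM, was incubated at room temperature with designed RNAs transcribed on an Illumina sequencing chip from sequenced DNA templates. Times ran from 0.8–1.5 h at the lowest concentrations to 10–20 min at the highest, in Tris-HCl pH 7.5 buffer with KCl, MgCl2, BSA, DTT, tRNA and Tween20, with or without input ligand. Each apparent Kd is the median of per-cluster binding-curve fits, and designs with fewer than 10 measured clusters were excluded.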

[1] = designed as: ON switch for flavin mononucleotide, no ligand
[2] = ligand present: flavin mononucleotide, designed as: ON switch for flavin mononucleotide
[3] = designed as: OFF switch for flavin mononucleotide, no ligand
[4] = ligand present: flavin mononucleotide, designed as: OFF switch for flavin mononucleotide
[5] = designed as: ON switch for tryptophan, no ligand
[6] = ligand present: tryptophan, designed as: ON switch for tryptophan

| Sequence | apparent Kd [3] [nM] | apparent Kd [4] [nM] | further results |
| --- | --- | --- | --- |
| GUGACUAAAUGCAAGGAUAUCCGCGGCGGUACAUGAGGAUCACCCAUGUCAAGAGUCCACUGGCAGGAGAAGGUGCCCUGCGUCAU | – | – | apparent Kd [1]: 7.57 nM; apparent Kd [2]: 6.07 nM |
| GUGAGACAUGAGGAUCACCCAUGUUAGGAUAUAAAAGGCAAACGUAAUGGCGAGGUUAAUAGAAGGAACAGAAA | 15.6 | 11.9 | – |
| GUGGGCGCUGAGAAGGACCGGAGACGCCGAUUGGUAGGAUAUCAGAAAGGUGCCGGUGAUUACAUGAGGAUCACCCAUGUAUGG | 22.8 | 20.2 | – |
| GUUAGUCCACGAGGAUAUCGAAAUCGGCCCAGUGAAUUUUCACAUGAGGAUCACCCAUGUCAUAUCGAGAAGGCGUCUGAAAGC | 35.7 | 41.9 | – |
| GUUCAACGGUGAGGAUAUUGCAGUACGUACGCACAAGAAGGCACUCCAUAGCACAGGGUGCACAUGAGGAUCACCCAUGUGGUC | 494 | 224 | – |
| GUUUACAUGAGGAUCACCCAUGUCGCCGGCCGAGGACCGGUACGGCCGCCACUCGUCCUAAUGGCACUUGACUUCCCUAUUAAGU | – | – | apparent Kd [5]: 20.3 nM; apparent Kd [6]: 24.3 nM |
| UAAAGCUGAAAGAAGGCUCCAUCGCUAGUACUGAGAGGAUAUUUCGUUGUUGACAUGAGGAUCACCCAUGUGGUUCGCCGGGCC | – | – | apparent Kd [1]: 49.4 nM; apparent Kd [2]: 26.8 nM |
| UAACCAUGCAAAGGAUAUCCAAUACUAUGAGACGGAGAAGGUAGAAACAUGGAGAAUUCCUACAUGAGGAUCACCCAUGUUAGA | 387 | 245 | – |
| UAACGCCCCUUAGGAUAUCCACGUAACCCCUCCCCCGUAAGUAGAAACAUGAGGAUCACCCAUGUGGAGAAGGAAGUGACCCGC | 20.8 | 18.9 | – |
| UAAGAAGAUGAGAAGGGCCAAGUAUGAGCCGGGCGAUACAUGAGGAUCACCCAUGUUUCCUAACGGCAGGAUAUCACUUCCUAU | 5.86 | 18.8 | – |
| UAAGAGUCGGCAGGAUAUGUCCCUUGAGCGCAGACAGAAGGGCCACUAUCUUUCACAUGAGGAUCACCCAUGUCCUCCCUGGAG | 49 | 61.6 | – |
| UAAGCACAUCAGAAGGCGCAUUAGUUGAACUUGCGAGGAUAUGAUCUGUCCUCAUCAACAUGAGGAUCACCCAUGUGUCAGCUC | 37.6 | 140 | – |
| UAAUAGAAAGGAUAUACAUAGGUUGGCUAAUGACGUUCCGAACAUGAGGAUCACCCAUGUAGAAGGUUCUGCGU | 12.4 | 29.5 | – |
| UACAAGCAAGGAUAUACAUGAGGAUCACCCAUGUGGAGAGCCAGCAAAUUCCGGAAAUGUAGAAGGUGCCACAA | 34.4 | 32.8 | – |
| UACGGUGCAGGAUAUCGAAUUUCAAACAUGAGGAUCACCCAUGUCUAAUAUGGCGACUAACGAGAAGGGCAGGAAG | 16.2 | 16 | – |
| UAGGACAUGAGGAUCACCCAUGUUGUACGGCGAGGACCGGUACGGCCGCCACUCGAGGCGUAAGUAGUAAAGAAUCUGAUUCAAU | – | – | apparent Kd [5]: 21.4 nM; apparent Kd [6]: 24.1 nM |
| UAGUCAUCGGCAGGAUAUUCGCUAGUAGACUAUGAAGAAGGGCCACGUACCUCACAAACAUGAGGAUCACCCAUGUAUCUGGAC | 39.2 | 29 | – |
| UAUGUACAUGAGGAUCACCCAUGUCAGGAUAUCUUCGAUUAGACCAUUAGCGCCGCGGAGAGAAGGGACGUAGA | 16 | 15.1 | – |
| UAUUGCAAUGUGAGGAUAUCUCAAGAAAAGACAAGAGAGAAGGCACAUGAGGAUCACCCAUGUUAGAAACAAAA | 19.3 | 110 | – |
| UCAGAUGUGAAGGAUAUUCCGCGAGCAGCUACGGAAGAAGGUCAAACAUGAGGAUCACCCAUGUGUCUCCCGGG | 14.4 | 22.4 | – |
| UCAUGCUGAGGAUAUACAUGAGGAUCACCCAUGUACAGAAUAAGGGAGUGCCAUCAAAGUAGAAGGCAGGACGU | 14.4 | 14.6 | – |

| Sequence | apparent Kd [3] [nM] | apparent Kd [4] [nM] | further results |
| --- | --- | --- | --- |
| UCCCGAAAGAAGAAGGGUACACCGAGCUGGUAACACAGCAAAACAUGAGGAUCACCCAUGUCUGAACAGGAUAUUCCGCGAGUA | – | – | apparent Kd [1]: 31.9 nM; apparent Kd [2]: 25.5 nM |
| UCCCGACAUGAGGAUCACCCAUGUGGACAGUACACAGGAUAUUAACUCAUUACAAUAGAAUAAGAAGGGUGGUACC | – | – | apparent Kd [1]: 69.1 nM; apparent Kd [2]: 47.1 nM |
| UCCUCGUUUACAUGAGGAUCACCCAUGUGCUCGUCUAAACAUUAGGAUAUCGACCCUCUGCGCAUCGAGAAGGAAUACGGCGAG | 192 | 204 | – |
| UCGCAUUCAGGAUAUACUUAAAGGUGAACUGAUCAUAGCAAACAUGAGGAUCACCCAUGUAGAAGGGAAAUAUC | 99.2 | 72.7 | – |
| UCUAACCUAGGAUAUACAUGCCUUGCGUAGCACAUCCGUUUACAUGAGGAUCACCCAUGUAGAAGGAGGGACGG | 6.55 | 8.51 | – |
| UCUUCAAUAGUAAGGAUAUCCAUAACAACAUUCAAGGAGAAGGUACAUGAGGAUCACCCAUGUGGAGUCAAUAA | 13.1 | 19.8 | – |
| UGACUCUCUGUCAGGAUAUAACAAGCUACAGUUUAUUAGAAGGGACAUGAGGAUCACCCAUGUUGAACACCCGA | 7.94 | 7.98 | – |
| UGACUGUCGAAAGGAUAUGGUCGCACGCACACAUCAGUGUUUCACAUGAGGAUCACCCAUGUGGUCCAGAAGGUUCAUAAAUAU | – | – | apparent Kd [1]: 197 nM; apparent Kd [2]: 122 nM |
| UGAUACAUGAGGAUCACCCAUGUUGAUCCCGAGAAGUCCGUAAGAAGGACAGACACGAUGGAUCUGUAGGAUAUUACGACGGAC | 182 | 122 | – |
| UGAUUAUACUUUGAGGAUAUACUAGGACUCACAUGAGGAUCACCCAUGUGUGCGGCUAUACGAGCGUAGAAGGCAAAUACUCCGGC | – | – | apparent Kd [1]: 9.31 nM; apparent Kd [2]: 7.91 nM |
| UGCGUCGUUUAGAAGGGAGUGGCCCAACAUGAGGAUCACCCAUGUGACGCUCAGAAUGUAUUUGCUCAGGAUAUAAAUGUCUUU | 162 | 123 | – |
| UGCUGCUCGAGAGGAUAUACGAAAUGGAACAUGAGGAUCACCCAUGUAUAUCUCCACAAACAGACGUAGAAGGCACAAUAAGGA | – | – | apparent Kd [1]: 58.2 nM; apparent Kd [2]: 45.8 nM |
| UGCUUUUACGGAGGAUAUCUUUGGUCGUUAUGAAGAGAAGGCCGUCCUAACAUGAGGAUCACCCAUGUAUCUCAUUACAGUCUC | – | – | apparent Kd [1]: 22.9 nM; apparent Kd [2]: 16.3 nM |
| UGUCACUGUUUGGUUCAAUGAAGAAGAAUUCGAGGACCGGUACGGCCGCCACUCGCUAUGCAACAUGAGGAUCACCCAUGUAAAA | – | – | apparent Kd (designed as: OFF switch for tryptophan, no ligand): 15.8 nM; apparent Kd (ligand present: tryptophan, designed as: OFF switch for tryptophan): 15.3 nM |
| UGUCGUAAAGGAUAUACAUGAGGAUCACCCAUGUCGGCCGUUAGGCCGUAAGGUGUGCGUAGAAGGUUACAUUG | 191 | 149 | – |
| UGUGACCGCCAUUCUCGCGACAUGAGGAUCACCCAUGUUUCCAGAAGGCUCCAGGCUUGUGCUCGAGAGGAUAUGGGAAGAUUC | 28.4 | 26.5 | – |
| UUAAUUCAGUGCCACAUGAGGAUCACCCAUGUCCAUACUCAAAAGGAUAUAUGCGGUUUCUAAGUAUAGAAGGUUUGUACACGA | – | – | apparent Kd [1]: 130 nM; apparent Kd [2]: 89 nM |
| UUACAACUAAUGGAUACCAGCCGCGUGCUAGUGGUAGCAUACAUGAGGAUCACCCAUGUCGGCCCUUGGCAGCCACGCCCAUGCU | – | – | apparent Kd (designed as: OFF switch for theophylline, no ligand): 14.5 nM; apparent Kd (ligand present: theophylline, designed as: OFF switch for theophylline): 21.5 nM |
| UUAUCGGUCUCAGGAUAUCAGUAUCACUCAUUAUGAGAAGGGAGACACUCCGGAACAUGAGGAUCACCCAUGUGGGCCUUGGGU | 172 | 103 | – |
| UUAUUCCCGGAGGAUAUCGACGUAUUUGGCGCCCGAGAAGGCCGGACAUGAGGAUCACCCAUGUCCCGUGCUCU | 5.66 | 5.82 | – |
| UUCACAGUGCAAGGAUAUGACAGUUUACAUGAGGAUCACCCAUGUUGGUCCUAUUCAGAAUGAGAUCAGAAGGUGCUAAUAUGU | 18.6 | 36.1 | – |
